Laboratory results from ChEMBL document CHEMBL4177555, “Mycobacterium tuberculosis lysine-ɛ-aminotransferase a potential target in dormancy: Benzothiazole based inhibitors” (Bioorg Med Chem, 2017).
≈ marks a conversion by molar mass, not a printed value. Calls of active or inactive are those of the source. The rule behind the calls is not given here.

What was measured:
[1] = Growth inhibition of mouse RAW264.7 cells at 50 ug/ml after 48 hrs by MTT assay relative to control; type: cell-based; details: read-out: GI
How it was run: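 RAW 264.7 mouse macrophages exposed to compound at 50 µg/ml for 48 h. Viability read as MTT conversion to formazan.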

[2] = test system: Mycobacterium tuberculosis; assay: Antibacterial activity against replicative stage Mycobacterium tuberculosis H37Rv after 7 days by MABA; type: functional; details: 168 h
How it was run: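 MABA run in duplicate. H37Rv from fresh LJ medium grown in 7H9/OADC at 37 °C to McFarland no.1, then diluted 1:25 as inoculum. Compounds tested in serial dilutions. After 7 days, alamar blue/Tween 80 (1:1) added and plates re-incubated overnight.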

[3] = molecular target: T1, L-lysine-epsilon aminotransferase (Mycobacterium tuberculosis, UniProt P9WQ77); assay: Inhibition of Mycobacterium tuberculosis LAT using L-lysine as substrate by spectroscopic method
T1 sequence (P9WQ77 whole entry): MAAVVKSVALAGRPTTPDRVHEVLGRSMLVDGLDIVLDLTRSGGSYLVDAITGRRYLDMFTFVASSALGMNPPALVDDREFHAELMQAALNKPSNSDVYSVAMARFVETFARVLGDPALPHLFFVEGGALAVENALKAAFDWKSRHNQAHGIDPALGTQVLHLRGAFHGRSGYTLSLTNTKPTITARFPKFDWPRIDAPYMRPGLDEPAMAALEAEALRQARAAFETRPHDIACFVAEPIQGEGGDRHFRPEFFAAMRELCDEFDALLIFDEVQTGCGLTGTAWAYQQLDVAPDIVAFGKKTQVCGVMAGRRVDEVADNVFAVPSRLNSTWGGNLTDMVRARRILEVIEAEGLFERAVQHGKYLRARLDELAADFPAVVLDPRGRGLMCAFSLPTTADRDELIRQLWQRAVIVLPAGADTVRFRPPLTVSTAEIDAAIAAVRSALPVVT
How it was run: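 Purified recombinant MTB LAT incubated 1 h at 37 °C in 200 mM phosphate pH 7.2 with 1.5 mM L-lysine, 1.5 mM α-ketoglutarate and 15 µM pyridoxal 5-phosphate, with compounds at several concentrations. Stopped with 10% TCA in ethanol. Products read as o-aminobenzaldehyde adduct at 465 nm and at 280 nm.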

[4] = test system: Mycobacterium tuberculosis; assay: Antibacterial activity against Mycobacterium tuberculosis H37Rv nutrient starvation model assessed as log reduction in bacterial colonies at 10 ug/ml measured after 7 days by MPN assay; type: functional
How it was run: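 H37Rv grown in 7H9/OADC to OD 0.8–1.0, washed twice, then held in PBS in sealed bottles at 37 °C for 6 weeks. Starved aliquots exposed to compound at 10 µg/ml for 7 days. Persisters enumerated by MPN assay.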

[5] = test system: Mycobacterium tuberculosis; assay: Antibiofilm activity against Mycobacterium tuberculosis assessed as log reduction in bacterial count at 10 ug/ml measured after 7 days by MPN assay; type: functional
How it was run: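 MTB inoculated 1:100 in Sauton's medium, sealed and grown 5 weeks at 37 °C to form a mature biofilm. Compound added to the medium (n=4) for 7 days. Tween-80 0.1% added, cells washed in PBS/10% glycerol/0.05% Tween-80 and homogenised. Persisters compared with solvent control by MPN assay.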

[6] = test system: Mycobacterium tuberculosis; assay: Antibacterial activity against Mycobacterium tuberculosis H37Rv infected in 3D culture of human PBMC assessed as colony forming units treated for 4 days measured after 3 days; type: functional
How it was run: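 PBMCs at 5x10^5 cells/well in collagen–fibronectin ECM (pH 7.0), infected with H37Rv at MOI 0.1, grown in RPMI with 20% human serum at 37 °C/CO2. Granulomas treated 4 days, then with or without Rif for 3 more days. Collagenase release, Triton X-100 lysis, 7H10 plating, cfu counted after 4 weeks.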

Mycobacterium marinum [7] = assay: Antibacterial activity against Mycobacterium marinum ATCC BAA-535 infected in Zebra fish assessed as log reduction in bacterial counts at 10 mg/kg, po administered for 7 days by MPN assay; type: functional
How it was run: (§1)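 Adult zebrafish (n=6 per group) infected intraperitoneally with M. marinum ATCC BAA-535 grown at 30 °C in 7H9 broth (about 0.75 million bacteria). From day 7 after infection, drug given orally by micropipette for 7 days. Fish then homogenised, tissue taken up in 7H9 broth, and bacterial counts read by MPN assay.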

Mycobacterium marinum [8] = assay: Antibacterial activity against Mycobacterium marinum ATCC BAA-535 infected in Zebra fish assessed as log reduction in bacterial counts at 5 mg/kg, po administered for 7 days by MPN assay; type: functional; how it was run: as §1
[9] = test system: Mycobacterium tuberculosis; assay: Antibacterial activity against non-replicative stage Mycobacterium tuberculosis H37Rv; type: functional, organism-based

Structure (SMILES) | inhibition at 48 h, 50 ug/ml [1] [%] | MIC [2] [µM] | IC50 [3] [µM] | log(activity) [4] | log(activity) [5] | Activity [6] [×10⁵ CFU] | log(activity) (Mycobacterium marinum [7]) | log(activity) (Mycobacterium marinum [8]) | Activity [9]
N#C/C(=C\c1ccc(OCc2ccccc2)cc1)c1nc2ccccc2s1 | 22.8 | 68 (≈ 25 µg/mL) | 47.9 | – | – | – | – | – | –
N#C/C(=C\c1ccc2c(c1)OCO2)c1nc2ccccc2s1 | 45.7 | 81.7 (≈ 25 µg/mL) | 66 | – | – | – | – | – | –
N#C/C(=C\c1ccc(F)cc1)c1nc2ccccc2s1 | 10.6 | 89.3 (≈ 25 µg/mL) | 4.11 | – | – | – | – | – | –
N#C/C(=C\c1ccc(-c2cc(C(=O)O)cc(C(=O)O)c2)o1)c1nc2ccccc2s1 | 14.4 | 60.1 (≈ 25 µg/mL) | 1.15 | 2.8 | – | – | – | – | –
CO[C@H]1/C=C/O[C@@]2(C)Oc3c(C)c(O)c4c(O)c(c(/C=N/N5CCN(C)CC5)c(O)c4c3C2=O)NC(=O)/C(C)=C\C=C\[C@H](C)[C@H](O)[C@@H](C)[C@@H](O)[C@@H](C)[C@H](OC(C)=O)[C@@H]1C [RIFAMPIN] | 23.5 | 0.5 (≈ 0.411 µg/mL) | – | 1.3 | 2 | 3.3 | – | – | –
N#C/C(=C\c1ccc(O)cc1)c1nc2ccccc2s1 | 2.26 | > 89.9 | 10.4 | – | – | – | – | – | –
COc1cc(/C=C(\C#N)c2nc3ccccc3s2)cc(OC)c1OC | 12.6 | > 71 | 64.9 | – | – | – | – | – | –
N#C/C(=C\c1cccs1)c1nc2ccccc2s1 | 17.3 | > 93.3 | 92.6 | – | – | – | – | – | –
N#C/C(=C\c1c[nH]c2ccccc12)c1nc2ccccc2s1 | 45.7 | > 83.1 | 37.9 | – | – | – | – | – | –
N#C/C(=C\c1ccc([N+](=O)[O-])s1)c1nc2ccccc2s1 | 60.3 | > 79.9 | 54.8 | – | – | – | – | – | –
N#C/C(=C\c1ccc[nH]1)c1nc2ccccc2s1 | 56.4 | > 99.6 | 17 | – | – | – | – | – | –
N#C/C(=C\c1ccc(O)cc1O)c1nc2ccccc2s1 | 45.7 | 10.6 (≈ 3.12 µg/mL) | 23.2 | – | – | – | – | – | –
COc1ccc(/C=C(\C#N)c2nc3ccccc3s2)cc1OC | 32.5 | > 77.6 | 61.4 | – | – | – | – | – | –
COc1c(N2C[C@@H]3CCCN[C@@H]3C2)c(F)cc2c(=O)c(C(=O)O)cn(C3CC3)c12 [MOXIFLOXACIN] | – | – | – | 2.2 | 1.8 | – | 2.7 | – | –
COc1cc(/C=C(\C#N)c2nc3ccccc3s2)ccc1O | 34.8 | 20.3 (≈ 6.26 µg/mL) | 7.83 | – | – | – | – | – | –
N#C/C(=C\c1ccccc1OCC(=O)O)c1nc2ccccc2s1 | 52.3 | 2.32 (≈ 0.78 µg/mL) | 53.8 | – | – | – | – | – | –
N#C/C(=C\c1ccco1)c1nc2ccccc2s1 | 47.3 | 49.6 (≈ 12.5 µg/mL) | 16.2 | – | – | – | – | – | –
NNC(=O)c1ccncc1 [ISONIAZID] | 93.2 | 0.4 (≈ 0.0549 µg/mL) | – | 1.2 | 1.9 | – | – | 2.8 | –
N#C/C(=C\c1ccc(-c2cccc(C(=O)O)c2)o1)c1nc2ccccc2s1 | 3.12 | > 67.2 | 3.74 | – | – | – | – | – | –
N#C/C(=C\c1ccc(OCC(=O)O)cc1)c1nc2ccccc2s1 | 12.7 | 4.64 (≈ 1.56 µg/mL) | 3.08 | 2.8 | – | – | – | – | Active
N#C/C(=C\c1ccc(-c2ccc(C(=O)O)cc2)s1)c1nc2ccccc2s1 | 5.64 | 2.01 (≈ 0.781 µg/mL) | 6.72 | – | – | – | – | – | Active
N#C/C(=C\c1ccc(-c2ccc(C(=O)O)cc2)o1)c1nc2ccccc2s1 | 15.2 | > 67.2 | 14.1 | – | – | – | – | – | –
N#C/C(=C\c1ccc([N+](=O)[O-])o1)c1nc2ccccc2s1 | 19.6 | > 84.2 | 19.6 | 2.8 | – | – | – | – | –
N#C/C(=C\c1ccc(-c2cccc(C(=O)O)c2)s1)c1nc2ccccc2s1 | 18.9 | 64.4 (≈ 25 µg/mL) | 5.73 | 2.9 | 2.1 | – | – | – | –
